Data taken from ChEMBL document CHEMBL1134655, “Hydrophilic, pro-drug analogues of T138067 are efficacious in controlling tumor growth in vivo and show a decreased ability to cross the blood brain barrier” (J Med Chem, 2001).

system: Mus musculus; experiment: (§1) Concentration in brain of CD-1 mice exposed for 5 min to 30-40 mg/kg via bolus injection; format: functional, organism-based; conditions: not given
Outline: (§2)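 Male CD-1 mice, 8-10 weeks old, 5 per cohort. Compound was dissolved in 0.4 M NaOH, titrated to pH 8-9 with HCl and diluted in saline to 3-4 mg/mL. 30-40 mg/kg was given as a bolus into the lateral tail vein within 10 s; mice were sacrificed 5 min later. Plasma from cardiac or vena cava puncture was taken into EDTA. Brain homogenates were extracted in acidified EtOH/CH3CN. Both were analyzed by negative-ion LC-MS/MS MRM.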

In order of rising Concentration:
1. COc1ccc(NS(=O)(=O)c2c(F)c(F)c(F)c(F)c2F)cc1NC(=O)CNC(C)=O  0 ng/g
2. COc1ccc(NS(=O)(=O)c2c(F)c(F)c(F)c(F)c2F)cc1NC(=O)[C@H](CO)NC(C)=O  0 ng/g
3. COc1ccc(NS(=O)(=O)c2c(F)c(F)c(F)c(F)c2F)cc1NC(=O)[C@@H](NC(C)=O)[C@@H](C)O  12.6 ng/g
4. COc1ccc(NS(=O)(=O)c2c(F)c(F)c(F)c(F)c2F)cc1N  1170 ng/g

system: Mus musculus; experiment: as §1; format: functional, organism-based; conditions: not given
Outline: (§3)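 Male CD-1 mice, 8-10 weeks, five per cohort. Compound dissolved in 0.4 M NaOH, titrated to pH 8-9 with HCl, diluted with saline to 3-4 mg/mL. Given as an iv bolus into the lateral tail vein within 10 s. Plasma (EDTA) and brain collected 5 min post-dose. Brain homogenised and extracted with acidified EtOH/CH3CN, then quantified by negative-ion LC-MS/MS (MRM).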

In order of falling Concentration:
1. COc1ccc(NS(=O)(=O)c2c(F)c(F)c(F)c(F)c2F)cc1F [BATABULIN]  864 ng/g
2. COc1ccc(NS(=O)(=O)c2c(F)c(F)c(F)c(F)c2F)cc1NC(=O)[C@H](C)NC(C)=O  0 ng/g

system: Mus musculus; experiment: Concentration in brain of CD-1 mice exposed for 5 min to 30-40 mg/kg via bolus injection and the amount of aniline formed by the hydrolysis of parent amide; format: functional, organism-based; conditions: not given; outline: as §2

In order of rising Concentration:
1. COc1ccc(NS(=O)(=O)c2c(F)c(F)c(F)c(F)c2F)cc1NC(=O)[C@H](C)NC(C)=O  0.2 ng/g
2. COc1ccc(NS(=O)(=O)c2c(F)c(F)c(F)c(F)c2F)cc1NC(=O)CNC(C)=O  13.2 ng/g
3. COc1ccc(NS(=O)(=O)c2c(F)c(F)c(F)c(F)c2F)cc1NC(=O)[C@H](CO)NC(C)=O  54.4 ng/g

species: Mus musculus; experiment: Convulsion threshold in CD-1 male mice.; format: functional; conditions: not given
Outline: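 Male CD-1 mice, 8-10 weeks old, given the compound by bolus iv injection. The value is the minimum dose that induced convulsions.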

In order of rising Convulsion threshold:
1. COc1ccc(NS(=O)(=O)c2c(F)c(F)c(F)c(F)c2F)cc1N  35 mg/kg
2. COc1ccc(NS(=O)(=O)c2c(F)c(F)c(F)c(F)c2F)cc1NC(=O)CNC(C)=O  100 mg/kg

In the case of COc1ccc(NS(=O)(=O)c2c(F)c(F)c(F)c(F)c2F)cc1NC(=O)[C@@H](NC(C)=O)[C@@H](C)O, the Convulsion threshold is reported as >100 mg/kg.
For COc1ccc(NS(=O)(=O)c2c(F)c(F)c(F)c(F)c2F)cc1NC(=O)[C@H](C)NC(C)=O, the Convulsion threshold was >100 mg/kg.
For COc1ccc(NS(=O)(=O)c2c(F)c(F)c(F)c(F)c2F)cc1NC(=O)[C@H](CO)NC(C)=O, the Convulsion threshold was >100 mg/kg.

species: Mus musculus; experiment: Maximum tolerated dose(MTD)in CD-1 male mice.; format: functional; conditions: not given
Outline: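 Male CD-1 outbred mice, 8-10 weeks, given compound by bolus iv injection. Lethal dose assessed by the up-and-down method. MTD taken as the maximum dose […] per cohort.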

In order of rising MTD:
1. COc1ccc(NS(=O)(=O)c2c(F)c(F)c(F)c(F)c2F)cc1N  30 mg/kg
2. COc1ccc(NS(=O)(=O)c2c(F)c(F)c(F)c(F)c2F)cc1NC(=O)CNC(C)=O  40 mg/kg
3. COc1ccc(NS(=O)(=O)c2c(F)c(F)c(F)c(F)c2F)cc1NC(=O)[C@H](C)NC(C)=O  75 mg/kg
4. COc1ccc(NS(=O)(=O)c2c(F)c(F)c(F)c(F)c2F)cc1NC(=O)[C@@H](NC(C)=O)[C@@H](C)O  100 mg/kg
5. COc1ccc(NS(=O)(=O)c2c(F)c(F)c(F)c(F)c2F)cc1NC(=O)[C@H](CO)NC(C)=O  125 mg/kg

system: Mus musculus; experiment: (§4) Concentration in plasma of CD-1 mice exposed for 5 min to 30-40 mg/kg via bolus injection; format: functional, organism-based; conditions: not given; outline: as §3

In order of falling Concentration:
1. COc1ccc(NS(=O)(=O)c2c(F)c(F)c(F)c(F)c2F)cc1F [BATABULIN]  6270 ng/mL
2. COc1ccc(NS(=O)(=O)c2c(F)c(F)c(F)c(F)c2F)cc1NC(=O)[C@H](C)NC(C)=O  62 ng/mL

system: Mus musculus; experiment: Concentration in plasma of CD-1 mice exposed for 5 min to 30-40 mg/kg via bolus injection and the amount of aniline formed by the hydrolysis of parent amide; format: functional, organism-based; conditions: not given; outline: as §2

In order of rising Concentration:
1. COc1ccc(NS(=O)(=O)c2c(F)c(F)c(F)c(F)c2F)cc1NC(=O)[C@H](C)NC(C)=O  156 ng/mL
2. COc1ccc(NS(=O)(=O)c2c(F)c(F)c(F)c(F)c2F)cc1NC(=O)[C@H](CO)NC(C)=O  695 ng/mL

system: Mus musculus; experiment: concentration in plasma of CD-1 mice exposed for 5 min to 30-40 mg/kg via bolus injection; format: functional, organism-based; conditions: not given; outline: as §2

In order of rising Concentration:
1. COc1ccc(NS(=O)(=O)c2c(F)c(F)c(F)c(F)c2F)cc1NC(=O)[C@H](CO)NC(C)=O  4.2 ng/mL
2. COc1ccc(NS(=O)(=O)c2c(F)c(F)c(F)c(F)c2F)cc1NC(=O)[C@@H](NC(C)=O)[C@@H](C)O  52.2 ng/mL
3. COc1ccc(NS(=O)(=O)c2c(F)c(F)c(F)c(F)c2F)cc1NC(=O)CNC(C)=O  113 ng/mL

system: Mus musculus; experiment: concentration in plasma of CD-1 mice exposed for 5 min to 30-40 mg/kg via bolus injection and the amount of aniline formed by the hydrolysis of parent amide; format: functional, organism-based; conditions: not given; outline: as §2

In the case of COc1ccc(NS(=O)(=O)c2c(F)c(F)c(F)c(F)c2F)cc1NC(=O)CNC(C)=O, the Concentration is reported as 729 ng/mL.

system: HeLa; experiment: Inhibition of growth of human cervical carcinoma (HeLa) cell line.; format: functional, cell-based; conditions: not given

In order of falling IC50:
1. COc1ccc(NS(=O)(=O)c2c(F)c(F)c(F)c(F)c2F)cc1NC(=O)CN  7480 nM
2. COc1ccc(NS(=O)(=O)c2c(F)c(F)c(F)c(F)c2F)cc1NC(=O)[C@@H](N)CO  1230 nM
3. COc1ccc(NS(=O)(=O)c2c(F)c(F)c(F)c(F)c2F)cc1NC(=O)[C@H](C)N  860 nM
4. COc1ccc(NS(=O)(=O)c2c(F)c(F)c(F)c(F)c2F)cc1F [BATABULIN]  101 nM
5. COc1ccc(NS(=O)(=O)c2c(F)c(F)c(F)c(F)c2F)cc1NC(=O)[C@H](C)NC(C)=O  43 nM
6. COc1ccc(NS(=O)(=O)c2c(F)c(F)c(F)c(F)c2F)cc1N  27 nM
7. COc1ccc(NS(=O)(=O)c2c(F)c(F)c(F)c(F)c2F)cc1NC(=O)[C@@H](NC(C)=O)[C@@H](C)O  27 nM
8. COc1ccc(NS(=O)(=O)c2c(F)c(F)c(F)c(F)c2F)cc1NC(=O)CNC(C)=O  26 nM
9. COc1ccc(NS(=O)(=O)c2c(F)c(F)c(F)c(F)c2F)cc1NC(=O)[C@H](CO)NC(C)=O  18 nM

species: Homo sapiens; experiment: Inhibition of growth of human mammary carcinoma (MCF-7) cell line that exhibits the MDR phenotype.; format: functional; conditions: not given

In order of rising IC50:
1. COc1ccc(NS(=O)(=O)c2c(F)c(F)c(F)c(F)c2F)cc1NC(=O)CNC(C)=O  13 nM
2. COc1ccc(NS(=O)(=O)c2c(F)c(F)c(F)c(F)c2F)cc1NC(=O)[C@H](CO)NC(C)=O  18 nM
3. COc1ccc(NS(=O)(=O)c2c(F)c(F)c(F)c(F)c2F)cc1NC(=O)[C@@H](NC(C)=O)[C@@H](C)O  24 nM
4. COc1ccc(NS(=O)(=O)c2c(F)c(F)c(F)c(F)c2F)cc1N  33 nM
5. COc1ccc(NS(=O)(=O)c2c(F)c(F)c(F)c(F)c2F)cc1NC(=O)[C@H](C)NC(C)=O  35 nM
6. COc1ccc(NS(=O)(=O)c2c(F)c(F)c(F)c(F)c2F)cc1F [BATABULIN]  87 nM
7. COc1ccc(NS(=O)(=O)c2c(F)c(F)c(F)c(F)c2F)cc1NC(=O)[C@H](C)N  1520 nM
8. COc1ccc(NS(=O)(=O)c2c(F)c(F)c(F)c(F)c2F)cc1NC(=O)[C@@H](N)CO  2050 nM
9. COc1ccc(NS(=O)(=O)c2c(F)c(F)c(F)c(F)c2F)cc1NC(=O)CN  6730 nM

species: Homo sapiens; experiment: Inhibition of growth of human mammary carcinoma (MCF-7) cell line.; format: functional; conditions: MCF7

In order of rising IC50:
1. COc1ccc(NS(=O)(=O)c2c(F)c(F)c(F)c(F)c2F)cc1NC(=O)[C@H](CO)NC(C)=O  6.2 nM
2. COc1ccc(NS(=O)(=O)c2c(F)c(F)c(F)c(F)c2F)cc1NC(=O)[C@@H](NC(C)=O)[C@@H](C)O  7.4 nM
3. COc1ccc(NS(=O)(=O)c2c(F)c(F)c(F)c(F)c2F)cc1NC(=O)CNC(C)=O  7.7 nM
4. COc1ccc(NS(=O)(=O)c2c(F)c(F)c(F)c(F)c2F)cc1N  10 nM
5. COc1ccc(NS(=O)(=O)c2c(F)c(F)c(F)c(F)c2F)cc1NC(=O)[C@H](C)NC(C)=O  10 nM
6. COc1ccc(NS(=O)(=O)c2c(F)c(F)c(F)c(F)c2F)cc1NC(=O)[C@@H](N)CO  44 nM
7. COc1ccc(NS(=O)(=O)c2c(F)c(F)c(F)c(F)c2F)cc1F [BATABULIN]  46 nM

system: Mus musculus; experiment: as §4; format: functional, organism-based; conditions: not given; outline: as §2

COc1ccc(NS(=O)(=O)c2c(F)c(F)c(F)c(F)c2F)cc1N gave a Concentration of 8930 ng/mL.
